Values after ≈ are worked out from the molar mass of the structure shown.
Key:
[1] = Passive permeability in canine kidney cells; format: ADME, cell-based, Canis lupus familiaris; conditions: dog; read-out: permeability
[2] = biological target: T1, Serine/threonine-protein kinase TAO2 (Homo sapiens) (UniProt Q9UL54); assay: Inhibition of TAOK2 at 1 uM
T1 sequence (whole entry): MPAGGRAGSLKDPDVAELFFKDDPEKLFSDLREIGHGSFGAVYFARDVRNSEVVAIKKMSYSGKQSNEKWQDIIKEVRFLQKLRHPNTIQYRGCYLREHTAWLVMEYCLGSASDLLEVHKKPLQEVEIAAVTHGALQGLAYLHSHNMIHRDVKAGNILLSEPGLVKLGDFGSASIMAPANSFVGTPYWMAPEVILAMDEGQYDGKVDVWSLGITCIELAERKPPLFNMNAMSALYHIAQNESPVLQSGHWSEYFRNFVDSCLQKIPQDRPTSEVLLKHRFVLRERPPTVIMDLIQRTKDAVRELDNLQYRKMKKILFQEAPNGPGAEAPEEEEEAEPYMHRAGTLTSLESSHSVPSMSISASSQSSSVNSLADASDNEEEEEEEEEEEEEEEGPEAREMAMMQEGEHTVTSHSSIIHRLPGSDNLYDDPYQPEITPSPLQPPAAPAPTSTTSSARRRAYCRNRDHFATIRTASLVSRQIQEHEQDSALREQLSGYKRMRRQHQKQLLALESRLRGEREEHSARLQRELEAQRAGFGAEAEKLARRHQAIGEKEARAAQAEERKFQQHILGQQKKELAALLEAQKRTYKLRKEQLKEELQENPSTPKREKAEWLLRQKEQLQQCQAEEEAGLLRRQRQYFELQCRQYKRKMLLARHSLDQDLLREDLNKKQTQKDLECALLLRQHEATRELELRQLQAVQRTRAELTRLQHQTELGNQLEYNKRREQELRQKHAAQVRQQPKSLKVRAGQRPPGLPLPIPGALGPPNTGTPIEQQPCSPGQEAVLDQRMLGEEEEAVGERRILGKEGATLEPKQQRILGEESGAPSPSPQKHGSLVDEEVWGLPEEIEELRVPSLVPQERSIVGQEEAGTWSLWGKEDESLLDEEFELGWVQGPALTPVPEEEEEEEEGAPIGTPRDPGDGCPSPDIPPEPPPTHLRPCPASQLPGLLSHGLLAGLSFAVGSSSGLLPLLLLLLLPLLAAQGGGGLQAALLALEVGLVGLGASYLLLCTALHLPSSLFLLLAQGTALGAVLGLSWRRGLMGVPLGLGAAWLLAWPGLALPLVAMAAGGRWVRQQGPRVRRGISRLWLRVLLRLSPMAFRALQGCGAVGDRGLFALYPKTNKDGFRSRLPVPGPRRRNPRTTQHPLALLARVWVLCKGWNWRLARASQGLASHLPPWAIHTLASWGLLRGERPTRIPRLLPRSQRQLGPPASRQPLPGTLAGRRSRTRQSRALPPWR

[3] = biological target: Glycogen synthase kinase-3 beta (Homo sapiens, UniProt P49841); assay: Inhibition of GSK3-beta
[4] = biological target: T2, 3-phosphoinositide-dependent protein kinase 1 (Homo sapiens, UniProt O15530); assay: Inhibition of PDK1-mediated AKT1 phosphorylation at T308 in human H460 cells after 2 hrs by ELISA; format: cell-based
T2 sequence (O15530 whole entry): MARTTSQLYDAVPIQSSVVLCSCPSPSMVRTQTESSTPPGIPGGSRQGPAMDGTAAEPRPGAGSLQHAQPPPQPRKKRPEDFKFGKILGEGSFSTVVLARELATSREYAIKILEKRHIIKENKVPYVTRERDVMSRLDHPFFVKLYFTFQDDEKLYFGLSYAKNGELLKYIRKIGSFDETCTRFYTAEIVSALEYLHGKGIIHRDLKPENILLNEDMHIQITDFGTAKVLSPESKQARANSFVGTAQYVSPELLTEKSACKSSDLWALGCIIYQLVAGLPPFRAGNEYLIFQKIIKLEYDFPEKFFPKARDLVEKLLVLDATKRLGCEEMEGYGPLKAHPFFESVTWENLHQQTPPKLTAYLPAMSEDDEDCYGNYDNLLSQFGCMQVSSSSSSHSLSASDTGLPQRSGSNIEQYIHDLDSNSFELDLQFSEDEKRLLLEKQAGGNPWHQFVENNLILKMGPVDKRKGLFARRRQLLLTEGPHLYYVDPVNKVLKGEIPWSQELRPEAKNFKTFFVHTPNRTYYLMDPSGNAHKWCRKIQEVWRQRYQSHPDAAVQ
In short: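 Cells seeded at 50,000 per well and left to adhere overnight. Inhibitor was added as a 3-fold serial dilution from 0.0169 nM to 10 μM for 2 h, then cells were lysed. Lysates were tested in a commercial pAKT-T308 sandwich ELISA per the kit protocol. IC50 from duplicates, each run repeated at least twice.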

[5] = biological target: High affinity nerve growth factor receptor (Homo sapiens, UniProt P04629); assay: Inhibition of NTRK1 at 1 uM
[6] = biological target: Vascular endothelial growth factor receptor 2 (Homo sapiens) (UniProt P35968); assay: Inhibition of KDR at 1 uM
[7] = biological target: Serine/threonine-protein kinase mTOR (Homo sapiens, UniProt P42345); assay: Inhibition of GST-tagged mTOR assessed as phosphorylation at Thr46 in GFP-4E-BP1 substrate by TR-FRET assay
In short: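 GST-tagged mTOR (aa 1360-2549) at 1 nM, with 0.4 μM GFP-4E-BP1 and 40 μM ATP. Buffer: 50 mM Hepes pH 7.4, 10 mM MgCl2, 1 mM EGTA, 0.01% Tween-20, at about 22 °C. A terbium anti-phospho-Thr46 antibody was added at the end, and the read-out was TR-FRET. Duplicate data fitted by nonlinear regression. Concentrations are final.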

[8] = biological target: Serine/threonine-protein kinase 26 (Homo sapiens) (UniProt Q9P289); assay: Inhibition of MST4 at 1 uM
[9] = Inhibition of PRKCB2 at 1 uM
A549 = assay: Antiproliferative activity against human A549 cells after 72 hrs by resazurin reduction assay; format: functional, cell-based; conditions: A549, 72 h
In short: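 Cells seeded at 3,000 per well, left to adhere overnight, then given inhibitor as a 3-fold serial dilution from 0.0169 nM to 10 μM. After 72 h, 250 μg/mL resazurin was added, followed by 6 h more at 37 °C. Fluorescence was read at ex 560 / em 590 nm.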

[10] = biological target: T3, RAC-alpha serine/threonine-protein kinase (Homo sapiens, UniProt P31749); assay: Inhibition of AKT1 at 1 uM
[11] = Solubility of the compound at pH 6.5; format: physicochemical; conditions: buffer
[12] = biological target: T3, RAC-alpha serine/threonine-protein kinase; assay: Inhibition of His-tagged AKT1 using 5FAM-GRPRTSSFAEGCONH2 as substrate by fluorescence based assay
[13] = biological target: Serine/threonine-protein kinase MARK1 (Homo sapiens, UniProt Q9P0L2); assay: Inhibition of MARK1 at 1 uM
Serine/threonine-protein kinase MARK1, sequence (Q9P0L2 whole entry, looked up): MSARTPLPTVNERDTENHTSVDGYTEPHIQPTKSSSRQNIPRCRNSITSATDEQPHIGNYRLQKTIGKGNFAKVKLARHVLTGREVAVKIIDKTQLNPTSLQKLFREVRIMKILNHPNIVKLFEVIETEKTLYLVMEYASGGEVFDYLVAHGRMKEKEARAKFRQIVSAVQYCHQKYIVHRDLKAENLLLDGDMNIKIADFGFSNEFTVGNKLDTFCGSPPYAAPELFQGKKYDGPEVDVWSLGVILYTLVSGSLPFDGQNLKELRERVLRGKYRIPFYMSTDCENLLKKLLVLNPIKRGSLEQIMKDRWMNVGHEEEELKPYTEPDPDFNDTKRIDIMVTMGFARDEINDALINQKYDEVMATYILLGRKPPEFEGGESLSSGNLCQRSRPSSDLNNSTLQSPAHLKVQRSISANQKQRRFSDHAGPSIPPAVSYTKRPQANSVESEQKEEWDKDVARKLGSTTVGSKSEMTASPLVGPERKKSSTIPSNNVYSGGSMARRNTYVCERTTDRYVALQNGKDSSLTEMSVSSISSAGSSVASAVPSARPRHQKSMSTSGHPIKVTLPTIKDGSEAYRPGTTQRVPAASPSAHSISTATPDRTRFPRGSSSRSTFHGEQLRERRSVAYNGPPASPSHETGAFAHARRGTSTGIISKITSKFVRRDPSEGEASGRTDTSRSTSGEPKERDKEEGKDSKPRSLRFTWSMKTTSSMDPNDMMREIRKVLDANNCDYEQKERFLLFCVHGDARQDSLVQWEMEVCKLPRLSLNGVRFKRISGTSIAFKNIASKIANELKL

Glycogen synthase kinase-3 beta, sequence (P49841 whole entry): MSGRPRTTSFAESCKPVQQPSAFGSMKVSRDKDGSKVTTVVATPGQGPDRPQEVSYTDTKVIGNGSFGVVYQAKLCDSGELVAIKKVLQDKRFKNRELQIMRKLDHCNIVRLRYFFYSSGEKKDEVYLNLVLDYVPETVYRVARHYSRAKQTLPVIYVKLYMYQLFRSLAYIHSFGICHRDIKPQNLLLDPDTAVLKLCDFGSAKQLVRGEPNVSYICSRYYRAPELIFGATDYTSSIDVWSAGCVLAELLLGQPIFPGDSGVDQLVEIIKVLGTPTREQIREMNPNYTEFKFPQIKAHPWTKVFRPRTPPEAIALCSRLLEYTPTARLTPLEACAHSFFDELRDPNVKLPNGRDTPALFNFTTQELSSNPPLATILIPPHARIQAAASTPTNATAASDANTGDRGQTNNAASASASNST
High affinity nerve growth factor receptor, sequence (P04629 33-796 limits assumed): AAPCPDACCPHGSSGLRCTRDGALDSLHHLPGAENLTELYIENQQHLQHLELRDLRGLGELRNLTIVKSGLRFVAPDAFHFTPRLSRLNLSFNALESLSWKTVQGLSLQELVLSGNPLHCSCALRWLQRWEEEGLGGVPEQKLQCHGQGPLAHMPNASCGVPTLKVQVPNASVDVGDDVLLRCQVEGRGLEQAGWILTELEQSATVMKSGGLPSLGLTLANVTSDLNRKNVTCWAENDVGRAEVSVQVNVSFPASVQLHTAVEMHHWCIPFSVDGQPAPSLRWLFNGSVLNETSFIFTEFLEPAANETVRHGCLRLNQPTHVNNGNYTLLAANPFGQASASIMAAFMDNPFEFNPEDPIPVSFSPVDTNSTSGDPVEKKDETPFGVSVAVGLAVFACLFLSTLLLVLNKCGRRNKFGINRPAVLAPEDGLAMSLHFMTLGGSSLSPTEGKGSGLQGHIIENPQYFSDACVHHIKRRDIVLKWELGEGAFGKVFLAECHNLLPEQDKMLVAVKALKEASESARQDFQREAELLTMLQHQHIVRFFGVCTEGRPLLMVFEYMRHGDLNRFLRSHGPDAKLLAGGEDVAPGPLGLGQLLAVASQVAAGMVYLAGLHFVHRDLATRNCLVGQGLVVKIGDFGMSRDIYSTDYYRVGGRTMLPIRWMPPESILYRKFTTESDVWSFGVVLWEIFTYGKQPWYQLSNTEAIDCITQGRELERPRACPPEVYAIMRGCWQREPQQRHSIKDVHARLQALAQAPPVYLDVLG
Serine/threonine-protein kinase 26 (Homo sapiens), sequence (Q9P289 2-416 limits assumed): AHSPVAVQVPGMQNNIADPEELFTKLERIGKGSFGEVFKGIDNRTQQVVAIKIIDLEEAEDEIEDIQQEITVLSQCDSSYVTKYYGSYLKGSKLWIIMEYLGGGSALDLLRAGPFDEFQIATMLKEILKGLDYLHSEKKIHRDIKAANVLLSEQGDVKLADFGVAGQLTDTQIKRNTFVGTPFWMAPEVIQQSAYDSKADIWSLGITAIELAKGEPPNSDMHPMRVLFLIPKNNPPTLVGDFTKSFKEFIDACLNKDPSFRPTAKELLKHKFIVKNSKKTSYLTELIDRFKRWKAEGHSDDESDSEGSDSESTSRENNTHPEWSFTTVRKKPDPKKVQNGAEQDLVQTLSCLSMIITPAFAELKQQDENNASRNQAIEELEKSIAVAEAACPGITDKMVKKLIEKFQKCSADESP
Vascular endothelial growth factor receptor 2 (Homo sapiens), sequence (P35968 whole entry): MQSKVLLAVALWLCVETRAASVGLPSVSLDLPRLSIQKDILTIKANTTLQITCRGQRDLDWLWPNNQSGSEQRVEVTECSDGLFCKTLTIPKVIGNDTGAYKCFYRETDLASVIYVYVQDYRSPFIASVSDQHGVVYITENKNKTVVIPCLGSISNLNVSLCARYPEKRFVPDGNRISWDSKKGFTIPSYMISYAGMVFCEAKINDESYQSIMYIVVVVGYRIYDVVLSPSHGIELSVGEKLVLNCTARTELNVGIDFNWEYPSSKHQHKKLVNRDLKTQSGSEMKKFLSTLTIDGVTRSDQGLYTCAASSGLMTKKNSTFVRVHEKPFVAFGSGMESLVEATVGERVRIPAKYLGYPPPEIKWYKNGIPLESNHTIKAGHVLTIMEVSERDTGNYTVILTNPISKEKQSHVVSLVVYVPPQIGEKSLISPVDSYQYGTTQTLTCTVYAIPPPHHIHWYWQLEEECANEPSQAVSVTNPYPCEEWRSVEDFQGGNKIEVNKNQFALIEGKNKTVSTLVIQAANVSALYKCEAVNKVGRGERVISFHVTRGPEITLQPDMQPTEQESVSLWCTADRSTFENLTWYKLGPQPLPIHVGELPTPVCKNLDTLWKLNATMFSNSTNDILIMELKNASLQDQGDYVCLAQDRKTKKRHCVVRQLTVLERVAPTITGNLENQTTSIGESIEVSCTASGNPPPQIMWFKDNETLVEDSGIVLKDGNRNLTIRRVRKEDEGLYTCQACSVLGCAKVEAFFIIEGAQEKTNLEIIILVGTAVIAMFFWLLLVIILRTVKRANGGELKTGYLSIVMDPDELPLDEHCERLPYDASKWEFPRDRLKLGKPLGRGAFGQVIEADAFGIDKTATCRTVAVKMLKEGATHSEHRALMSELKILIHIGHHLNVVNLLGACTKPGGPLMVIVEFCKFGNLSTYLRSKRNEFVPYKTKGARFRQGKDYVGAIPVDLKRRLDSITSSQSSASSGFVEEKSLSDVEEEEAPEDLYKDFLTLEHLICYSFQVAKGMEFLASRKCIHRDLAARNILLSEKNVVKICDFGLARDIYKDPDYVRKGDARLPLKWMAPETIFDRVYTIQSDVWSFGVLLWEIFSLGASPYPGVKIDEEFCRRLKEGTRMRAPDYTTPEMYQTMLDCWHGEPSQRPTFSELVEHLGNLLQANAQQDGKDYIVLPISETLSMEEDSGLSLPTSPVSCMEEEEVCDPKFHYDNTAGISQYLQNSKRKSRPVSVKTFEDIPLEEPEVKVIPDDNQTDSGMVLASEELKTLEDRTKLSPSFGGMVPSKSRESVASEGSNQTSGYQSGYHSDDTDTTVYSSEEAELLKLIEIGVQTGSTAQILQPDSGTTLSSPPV
T3 sequence (P31749 whole entry): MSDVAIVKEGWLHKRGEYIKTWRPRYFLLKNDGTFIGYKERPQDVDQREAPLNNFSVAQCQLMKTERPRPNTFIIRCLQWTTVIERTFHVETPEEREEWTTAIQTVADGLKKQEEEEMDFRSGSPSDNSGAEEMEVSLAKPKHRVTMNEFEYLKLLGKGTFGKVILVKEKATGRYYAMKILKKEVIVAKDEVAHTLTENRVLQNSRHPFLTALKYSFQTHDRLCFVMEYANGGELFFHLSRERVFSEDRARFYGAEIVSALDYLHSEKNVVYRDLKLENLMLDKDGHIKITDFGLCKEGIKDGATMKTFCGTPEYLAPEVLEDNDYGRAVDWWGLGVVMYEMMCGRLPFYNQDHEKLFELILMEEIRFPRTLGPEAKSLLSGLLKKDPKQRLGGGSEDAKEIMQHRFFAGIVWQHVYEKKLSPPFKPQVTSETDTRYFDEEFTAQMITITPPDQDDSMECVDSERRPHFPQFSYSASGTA

Row | Papp [1] | inhibition [2] | IC50 [3] | IC50 [4] | inhibition [5] | inhibition [6] | Ki [7] | inhibition [8] | inhibition [9] | EC50 (A549) | inhibition [10] | solubility [11] | Ki [12] | inhibition [13] | SMILES
1 | 11 ×10⁻⁶ cm/s | -1% | 180 nM | 120 nM | 74% | 49% | 2800 nM | 4% | 14% | 1800 nM | 62% | 290 µM (≈ 142 µg/mL) | 170 nM | 84% | CC(C)n1cc(C(=O)c2cncc(N[C@@H]3CCN(C=O)[C@@H]3c3ccc(F)cc3)n2)c2c(N)ncnc21
2 | 11 ×10⁻⁶ cm/s | -5% | 860 nM | 320 nM | 59% | 34% | 3900 nM | -6% | 1% | 5200 nM | 15% | 510 µM (≈ 247 µg/mL) | 1100 nM | 47% | CC(=O)N1CC[C@@H](Nc2cncc(C(=O)c3cn(C(C)C)c4ncnc(N)c34)n2)[C@H]1c1ccccc1
3 | 11 ×10⁻⁶ cm/s | 4% | 340 nM | 160 nM | 63% | 51% | 2600 nM | 8% | 15% | 2200 nM | 57% | 390 µM (≈ 196 µg/mL) | 360 nM | 74% | CC(=O)N1CC[C@@H](Nc2cncc(C(=O)c3cn(C(C)C)c4ncnc(N)c34)n2)[C@H]1c1ccc(F)cc1

Source: ChEMBL document CHEMBL1938337, “Discovery of novel, potent, and selective inhibitors of 3-phosphoinositide-dependent kinase (PDK1)” (J Med Chem, 2011)
